# Hits are enriched below; roughly 2.1% of the tested compounds scored in any of these assays.
# PfG6PD inh = PfG6PD enzyme inhibitors, primary screen, biochemical, fluorescence intensity, uHTS; glucose-6-phosphate dehydrogenase-6-phosphogluconolactonase (Plasmodium falciparum 3D7); inhibition, % at 20 µM; PfGluPho enzyme, NADPH resazurin-diaphorase fluorescence; 350,000 tested, 0.78% active; AID 504690, 2011;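 active = inhibition reaching at least a set limit at 20 µM in the primary screen, cut at about 59% in these data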;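 note: 0% = DMSO wells with substrate and 100% = DMSO wells lacking glucose-6-phosphate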
# B2AR ag = beta2AR agonists driving receptor internalization, primary screen, cell-based, FAP fluorogen, flow cytometry; response, % (test concentration not listed); Am2.2-beta2AR cells; 340,000 tested, 0.43% active; Beta-2 adrenergic receptor (Homo sapiens), P07550;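 active = response above a set limit, near 3 SD of response in nonfluorescent compounds, cut at about 42% in these data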
# Cardio protect = cardioprotection against H2O2-induced cell death, primary screen, uHTS, H9c2 cells, ATPLite luminescence. protection from H2O2 cell death, % at 20 µM. 360,000 tested, 0.63% active. AID 588492, 2011. H9c2 cardiomyocytes, H2O2 injury protection, 2 h;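 active = compounds giving at least 50% protection of heart cells from peroxide-induced death in the single-dose screen, raw or plate-pattern-corrected value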;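 note: 0% = DMSO wells with peroxide and 100% = DMSO wells without peroxide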
# HKDC1 inh = HKDC1 hexokinase inhibitors, primary screen, biochemical, fluorescence, uHTS | recombinant HKDC1, G6PDH/diaphorase resazurin coupled fluorescence | inhibition, % at 20 µM | Q2TB90 | 340,000 tested, 0.16% active | AID 493160, 2011;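 active = inhibition above about 35% when tested at 20 µM, limit read from the data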;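 note: plate controls were DMSO wells with enzyme for no effect and DMSO wells lacking enzyme for full effect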
# Target sequence (Q2TB90 whole entry, looked up): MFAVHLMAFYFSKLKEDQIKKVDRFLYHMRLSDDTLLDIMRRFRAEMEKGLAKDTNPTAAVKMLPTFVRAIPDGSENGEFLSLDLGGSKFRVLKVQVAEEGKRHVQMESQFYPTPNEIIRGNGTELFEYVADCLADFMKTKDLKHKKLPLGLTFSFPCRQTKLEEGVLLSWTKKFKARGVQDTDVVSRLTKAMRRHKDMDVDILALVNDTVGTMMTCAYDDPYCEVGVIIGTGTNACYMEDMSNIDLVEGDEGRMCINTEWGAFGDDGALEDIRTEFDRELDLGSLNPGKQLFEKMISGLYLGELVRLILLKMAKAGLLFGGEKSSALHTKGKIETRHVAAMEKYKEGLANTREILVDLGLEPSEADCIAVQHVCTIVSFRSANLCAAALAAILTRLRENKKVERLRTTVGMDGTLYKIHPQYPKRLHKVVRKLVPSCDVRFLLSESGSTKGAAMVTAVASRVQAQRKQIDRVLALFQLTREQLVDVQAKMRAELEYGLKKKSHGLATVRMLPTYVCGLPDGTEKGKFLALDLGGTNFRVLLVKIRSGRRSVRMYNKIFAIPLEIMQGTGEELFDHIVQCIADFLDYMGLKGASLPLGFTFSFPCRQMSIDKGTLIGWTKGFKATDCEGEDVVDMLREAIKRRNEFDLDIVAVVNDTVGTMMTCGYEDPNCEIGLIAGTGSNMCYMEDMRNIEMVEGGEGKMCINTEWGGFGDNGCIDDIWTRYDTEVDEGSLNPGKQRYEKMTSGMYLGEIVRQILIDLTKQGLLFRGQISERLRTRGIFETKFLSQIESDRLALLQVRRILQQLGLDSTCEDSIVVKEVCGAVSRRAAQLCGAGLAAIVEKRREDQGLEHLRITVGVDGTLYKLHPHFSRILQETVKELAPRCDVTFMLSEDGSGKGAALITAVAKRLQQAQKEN
#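 Assay system – recombinant HKDC1 (HK5) hexokinase enzyme, produced in-house · Input – HKDC1 at 5 µg/mL · Reagent – glucose plus 1 mM ATP as hexokinase substrates · Timing – 90 min reaction incubation at room temperature, dark · Measured by – G6PDH/diaphorase-coupled fluorescence, 1 mM NADP, 100 µM resazurin, 525/613 nm · Benchmarks – DMSO-enzyme wells negative, buffer-substituted wells positive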
# aDG glyco act = activators of alpha-DG glycosylation, primary screen, uHTS, Pro5-aDG cells, AlphaScreen. activation, % at 10 µM. alpha-DG glycosylation AlphaScreen (IIH6); 0% Pro5, 100% B10-LARGE cell signal. 360,000 tested, 0.22% active. AID 624168, 2012;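 active = activation of at least 8% versus controls, or a plate z-score of at least 8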;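 note: Pro5 are CHO cells carrying HIG-tagged alpha-DG that lacks glycosylation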
# UCH37 DUB inh = inhibitors of human UCH37 deubiquitinase, primary screen, biochemical, Ub-AMC cleavage, fluorescence | Ubiquitin carboxyl-terminal hydrolase isozyme L5 (Homo sapiens), Q9Y5K5 | purified proteasome/UCH37 | inhibition, % (concentration not given with the values) | 330,000 tested, 0.33% active | AID 588478, 2011;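 active = mean inhibition over replicate wells above about 20%, limit read from the data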;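 note: 0% = compound-free wells with enzyme and 100% = wells lacking proteasome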
#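 Schedule: 30 min plus 25 min, room temperature / Material: human UCH37 within purified proteasomes / Technique: AMC fluorescence intensity at 355/460 nm / Buffer or medium: pH 7.4 Tris-HCl (50 mM) with ovalbumin, ATP-MgCl2, DTT / Controls: wells without proteasome as full block, compound-free enzyme plus substrate as uninhibited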
# HKDC1 act conf = HKDC1 hexokinase activators, confirmation, biochemical, single concentration; shares compounds with HKDC1 inh; recombinant HKDC1, G6PDH/diaphorase resazurin fluorescence; stronger effect = lower value; inhibition, % at 20 µM; 740 tested, 14% active; AID 504708, 2011;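 active = inhibition at or below a set negative limit, negative inhibition meaning the enzyme was activated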
# PfGluPho conf = PfG6PD inhibitors, hit retest, confirmation, biochemical, fluorescence intensity, single concentration | shares compounds with PfG6PD inh | AID 504753, 2011 | inhibition, % at 20 µM | recombinant PfGluPho, NADPH-diaphorase-resazurin fluorescence | 2,400 tested, 34% active;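 active = inhibition of at least 50% at 20 µM in any single replicate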;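 note: 0% = DMSO with substrate and 100% = DMSO lacking glucose-6-phosphate substrate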
# Diaph ctr 10uM = diaphorase inhibitors and chemical oxidizers, confirmation, counter-screen for P. falciparum G6PD inhibitor project, biochemical, fluorescence intensity, 10 µM NADPH | shares compounds with PfG6PD inh | diaphorase-coupled resazurin reduction, NADPH 10 uM | inhibition, % at 20 µM | 820 tested, 39% active | AID 504862, 2011;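 active = average inhibition reaching 50% or more with the compound at 20 µM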;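 note: resorufin red fluorescence formed as diaphorase reduces resazurin using NADPH; 0% = DMSO with enzyme and 100% = DMSO without enzyme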
# Diaphorase 30uM = diaphorase inhibitors and chemical oxidizers, confirmation, counter-screen for P. falciparum G6PD inhibitor project, biochemical, fluorescence intensity, 30 µM NADPH. shares compounds with PfG6PD inh. Diaphorase/resazurin coupled assay, resorufin fluorescence. inhibition, % at 20 µM. 820 tested, 29% active. AID 504863, 2011;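 active = inhibition averaging 50% or more, tested at 20 µM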;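 note: 0% = DMSO with enzyme and 100% = DMSO wells lacking diaphorase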
# Starred values were filed as active, the others as inactive; i = inactive; . = no result shown.
SMILES,PfG6PD inh,B2AR ag,Cardio protect,HKDC1 inh,aDG glyco act,UCH37 DUB inh,HKDC1 act conf,PfGluPho conf,others
O=C(Nc1ccc2nc(-c3ccco3)c(-c3ccco3)nc2c1)NC1CC1,82*,27,6,50*,0,.,-1,32,
CCOc1cc(CNc2ccc(S(N)(=O)=O)cc2)cc(Cl)c1OC,-4,6,1,-4,0,-2,.,.,
COc1cc(NS(=O)(=O)c2ccc(NC(=O)c3ccc(F)cc3)cc2)ncn1,-5,6,4,-59,0,6,-33,.,
COc1ccc(CN2C=C3C(=O)C(C)(OC(=O)C4CCCC4)C(=O)C=C3C=C2c2ccsc2)cc1 (stereo not given),67*,0,-1,35*,0,4,-19,38,
Cc1cccc(C2CN(C)CCc3c2cc(O)c(O)c3Cl)c1 (stereo not given),17,-1,45,-6,0,0,.,.,
O=C(NN=Cc1ccccc1OC(=O)c1ccc2c(c1)OCO2)c1ccccc1,.,.,.,.,.,2,.,.,
Cc1cc(C)nc(/N=c2/ssnc2Cl)c1,98*,1,-36,-137,3,.,-84*,26,
COc1nc(Oc2ccc(C=NO)cc2)nc(N(C)C)n1,.,.,.,.,.,0,.,.,
Cc1ccc(SSc2cc(C)ccc2N)c(N)c1,64*,32,-4,-44,0,3,-21,42,
Cc1cccc(C(=O)ON=C2CC3CCC2(C)C3(C)C)c1 (stereo not given),.,.,.,.,.,3,.,.,
Cc1cc(O)c(-c2cc(O)c(C)cc2O)cc1O,112*,35,-15,45*,0,-191,24,110*,Diaph ctr 10uM=73*;Diaphorase 30uM=22
COc1cc(/C=C(\C#N)c2nc3ccccc3[nH]2)ccc1Oc1ccc([N+](=O)[O-])cn1,-1,10,76*,14,0,-13,.,.,
COc1cccc(-c2c(C(=O)NN=Cc3cccs3)nnn2-c2nonc2N)c1,.,.,.,.,.,3,.,.,
S=C(NCCc1ccccc1)NN=CC1CCCCC1,.,.,.,.,.,1,.,.,
CCCc1nc2oc3c(NCc4ccccn4)ncnc3c2c2c1COC(C)(C)C2,52,-6,15,34,0,-26,23,.,
CSc1ccc(C=NNC(=O)CN2CCN(Cc3ccccc3)CC2)cc1,.,.,.,.,.,-8,.,.,
COc1ccc(C=NNC(=O)c2nn(C)cc2Cl)cc1CN1CCOCC1,.,.,.,.,.,7,.,.,
CCc1ccc(S(=O)(=O)/N=C2\C=C(Nc3ccc(O)cc3)C(=O)c3ccccc32)cc1,94*,45*,-16,32,-1,.,6,32,
Cc1ccc(S(=O)(=O)N(C(=O)c2ccncc2)c2ccc(OC(=O)c3ccncc3)c3ccccc23)cc1,74*,19,-29,32,0,-2,16,56*,Diaph ctr 10uM=16;Diaphorase 30uM=-10
COc1ccccc1Nc1nnc(SCc2nnc(-c3cc(OC)c(OC)c(OC)c3)o2)s1,32,-7,21,35,0,3,33,.,
CCCC(=O)NC1=C(Cl)C(=O)c2ccccc2C1=O,128*,38,-21,60*,0,.,81,116*,Diaph ctr 10uM=99*;Diaphorase 30uM=97*

# Assay outcomes deposited in PubChem by several laboratories.
